The target in assay [1] is T1, Androgen receptor (Homo sapiens, UniProt P10275).
T1 sequence (P10275 whole entry): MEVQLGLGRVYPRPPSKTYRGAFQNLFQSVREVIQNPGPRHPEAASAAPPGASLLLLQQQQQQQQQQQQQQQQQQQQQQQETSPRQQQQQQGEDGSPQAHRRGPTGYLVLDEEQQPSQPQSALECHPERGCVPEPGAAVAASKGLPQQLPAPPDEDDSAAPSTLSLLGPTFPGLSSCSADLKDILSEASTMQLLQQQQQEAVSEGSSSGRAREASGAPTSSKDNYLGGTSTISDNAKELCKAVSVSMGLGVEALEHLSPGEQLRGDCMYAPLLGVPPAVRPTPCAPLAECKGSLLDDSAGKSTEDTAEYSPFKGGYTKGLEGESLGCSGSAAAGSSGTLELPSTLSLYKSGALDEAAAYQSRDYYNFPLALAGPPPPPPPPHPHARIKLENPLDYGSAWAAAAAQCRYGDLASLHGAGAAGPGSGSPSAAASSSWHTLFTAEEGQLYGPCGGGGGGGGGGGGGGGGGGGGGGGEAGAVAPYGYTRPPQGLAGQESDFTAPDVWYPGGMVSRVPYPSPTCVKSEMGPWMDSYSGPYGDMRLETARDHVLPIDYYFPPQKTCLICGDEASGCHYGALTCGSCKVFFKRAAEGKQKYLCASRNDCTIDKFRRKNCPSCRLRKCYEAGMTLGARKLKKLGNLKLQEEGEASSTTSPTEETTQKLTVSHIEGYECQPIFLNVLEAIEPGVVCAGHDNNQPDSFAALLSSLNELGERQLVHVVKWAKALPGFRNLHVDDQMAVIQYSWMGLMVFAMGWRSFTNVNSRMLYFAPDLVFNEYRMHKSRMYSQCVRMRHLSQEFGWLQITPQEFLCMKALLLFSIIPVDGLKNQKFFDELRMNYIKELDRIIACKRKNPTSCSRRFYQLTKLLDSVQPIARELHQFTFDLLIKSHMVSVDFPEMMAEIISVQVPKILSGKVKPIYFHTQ
The assay can be described thus: Inhibition of BF3 site of androgen receptor in human LNCAP cells expressing ARR2PB after 3 days by eGFP transcriptional assay. It is filed as cell-based.

Assay [2] relates to LNCaP. Kind of assay: Cytotoxicity against human LNCAP cells assessed as growth inhibition at 6 uM after 4 days. The assay is classed as functional, cell-based. An outline of the steps:
(§1)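 Viability read after a 4-day incubation with compound at 6 µM in LNCaP, enzalutamide-resistant LNCaP-derived and AR-independent PC3 prostate cancer cells; data given as mean ± SEM.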

For the next assay, the system named is PC-3. Kind of assay: Cytotoxicity against AR independent human PC3 cells assessed as growth inhibition at 6 uM after 4 days. It is filed as functional, cell-based. The method, boiled down: as §1
Assay [3] concerns the target T2, Estrogen receptor (Homo sapiens) (UniProt P03372).
T2 sequence (whole entry): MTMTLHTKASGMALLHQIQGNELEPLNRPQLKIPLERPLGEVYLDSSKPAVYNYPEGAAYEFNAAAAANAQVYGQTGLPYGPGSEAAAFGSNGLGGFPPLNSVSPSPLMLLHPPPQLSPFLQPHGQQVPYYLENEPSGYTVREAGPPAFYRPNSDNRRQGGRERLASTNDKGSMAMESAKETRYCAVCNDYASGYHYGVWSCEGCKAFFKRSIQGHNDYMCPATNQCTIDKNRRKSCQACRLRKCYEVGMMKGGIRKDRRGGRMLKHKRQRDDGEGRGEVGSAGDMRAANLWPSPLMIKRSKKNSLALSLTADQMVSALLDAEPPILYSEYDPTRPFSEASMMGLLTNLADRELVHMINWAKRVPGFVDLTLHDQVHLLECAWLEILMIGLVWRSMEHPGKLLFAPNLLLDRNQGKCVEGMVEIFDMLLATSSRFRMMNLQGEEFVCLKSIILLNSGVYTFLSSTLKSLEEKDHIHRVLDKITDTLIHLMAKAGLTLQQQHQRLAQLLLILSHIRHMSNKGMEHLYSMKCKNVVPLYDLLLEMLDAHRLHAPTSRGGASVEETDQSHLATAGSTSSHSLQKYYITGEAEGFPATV
Kind of assay: Inhibition of estrogen receptor alpha in human MCF7 cells at 1 to 10 uM after 3 days by luciferase reporter gene assay. The assay is classed as cell-based. The method, boiled down:
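MCF-7 cells were kept 5 days in phenol-red-free RPMI 1640 with 10% CSS, then seeded. After 24 h they were transfected with a luciferase plasmid driven by a consensus estrogen response element. Next day they were treated with 1 nM E2 plus test compound (10 µM final) in 0.1% EtOH/0.1% DMSO. Cells were lysed 24 h later and luminescence read.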

Assay [4] relates to LNCaP. The assay can be described thus: Cytotoxicity against enzalutamide-resistant human LNCAP cells assessed as growth inhibition at 6 uM after 4 days. The assay is classed as functional, cell-based. An outline of the steps: as §1
Assay [5] concerns the target T1, Androgen receptor. It is filed as cell-based, LNCaP.
Assay [6] has as its target T1, Androgen receptor. Kind of assay: Inhibition of BF3 site of androgen receptor in human LNCAP cells expressing ARR2PB assessed as reduction in PSA level after 3 days. It is filed as cell-based.

Usually pIC50 stands for the negative decadic logarithm of the IC50, by convention in mol/L.

Molecules are shown by their SMILES. pIC50: −log10 of the molar value. Calls of active or inactive are those of the source. The calls are words filed in the database; no cut-off is given here. Where only a bound is given, the exact number is not on record here.

On Androgen receptor [1], `COCCn1c(SCCOc2ccc(C)cc2)nc2ccccc21` showed a pIC50 of 4.90.

At Androgen receptor [1], `Cc1ccc(OCCSc2nc3ccccc3n2CC(=O)OC(C)C)cc1` showed a pIC50 of 4.95.

`Cc1cccc(OCCSc2nc3ccccc3n2CC(=O)OC(C)C)c1` showed a pIC50 against Androgen receptor [1] of 4.86.

At Androgen receptor [1], `COC(=O)Cn1c(SCCOc2ccc(C)c(C)c2)nc2ccccc21` gave a pIC50 below 3.70.

Compound `c1ccc(OCCNc2nc3ccccc3[nH]2)cc1` showed a pIC50 against Androgen receptor [1] below 3.70.

At Androgen receptor [1], `CCn1c(SCCOc2cccc(C)c2)nc2ccccc21` had a pIC50 of 4.46.

`Clc1ccc(OCCSc2nc3ccccc3[nH]2)cc1` had a pIC50 against Androgen receptor [1] of 5.40.

In the case of `Cc1ccc(OCCSc2nc3ccccc3n2CCC(=O)O)cc1`, on Androgen receptor [1], the pIC50 was below 3.70.

Regarding `c1ccc(OCCSc2nc3ccccc3[nH]2)cc1`, the “growth inhibition (GI)” value in the assay with LNCaP [2], with PC-3 and in the assay on LNCaP [4] was “inactive” each time. Further, the inhibition entry in assay [3] was “inactive”.

On to `CCOC(=O)Cn1c(SCCOc2ccc(C)c(C)c2)nc2ccccc21`, for which the pIC50 on Androgen receptor [1] was 4.39.

Regarding `CC(C)(C)c1cccc(OCCSc2nc3ccccc3n2CC(=O)O)c1`, the pIC50 against Androgen receptor [1] was below 3.70.

For the compound `c1ccc(OCCCSc2nc3ccccc3[nH]2)cc1`, the pIC50 at Androgen receptor [1] is below 3.70.

With `Cc1cccc(OCCSc2nc3ccccc3n2CCC(=O)O)c1`, the pIC50 against Androgen receptor [1] is below 3.70.

`CCc1cccc(OCCSc2nc3ccccc3n2CCC(=O)O)c1`: the pIC50 against Androgen receptor [1] was below 3.70.

On Androgen receptor [1], `OCCn1c(SCCOc2ccccc2)nc2ccccc21` had a pIC50 below 3.70.

`c1ccc(OCCCc2nc3ccccc3[nH]2)cc1` showed a pIC50 at Androgen receptor [1] below 3.70.

In turn, `Clc1cccc(OCCSc2nc3ccccc3[nH]2)c1` had a pIC50 against Androgen receptor [1] of 5.30.

For `C=CCn1c(SCCOc2ccccc2)nc2ccccc21`, the pIC50 at Androgen receptor [1] is below 3.70.

On Androgen receptor [1], `Cc1cccc(OCCSc2nc3ccccc3n2C)c1` gave a pIC50 of 4.35.

Consider `NS(=O)(=O)c1ccc(OCCSc2nc3ccccc3[nH]2)cc1`, for which the pIC50 against Androgen receptor [1] is 4.21.

Take `c1ccc(CCCSc2nc3ccccc3[nH]2)cc1`: the pIC50 against Androgen receptor [1] is 4.92.

In the case of `CCOC(=O)Cn1c(SCCOc2cccc(CC)c2)nc2ccccc21`, the pIC50 on Androgen receptor [1] is 4.26.

`c1ccc(OCCSc2cc3ccccc3[nH]2)cc1`: the pIC50 at Androgen receptor [1] was 5.27.

Turning to `CCc1cccc(OCCSc2nc3ccccc3n2CC(=O)O)c1`, the pIC50 against Androgen receptor [1] is below 3.70.

Take `CCn1c(SCCOc2ccccc2)nc2ccccc21`: the pIC50 against Androgen receptor [1] was 4.92.

Turning to `Cc1cccc(OCCSc2nc3ccccc3[nH]2)c1`, the pIC50 against Androgen receptor [5] was 4.89; against Androgen receptor [1], 5.74; at Androgen receptor [6], 5.48. Further, the “growth inhibition (GI)” value in the assay with LNCaP [2] and in the assay on LNCaP [4] was “Active” in each case. Besides, the “growth inhibition (GI)” value in the assay with PC-3 is “inactive”. Further, in assay [3], the inhibition result is “inactive”.

`C=CCc1cccc(OCCSc2nc3ccccc3n2CC(=O)OC)c1` showed a pIC50 against Androgen receptor [1] below 3.70.

In the case of `Cc1ccc(C)c(OCCSc2nc3ccccc3n2CC(=O)O)c1`, on Androgen receptor [1], the pIC50 is below 3.70.

Compound `Cc1ccc(OCCSc2nc3ccccc3[nH]2)cc1` had a pIC50 at Androgen receptor [1] of 5.15.

`[O-][S+](CCOc1ccccc1)c1nc2ccccc2[nH]1` (stereo not drawn): on Androgen receptor [1], the pIC50 was below 3.70.

The compound `O=C(O)CCn1c(SCCOc2ccccc2)nc2ccccc21` showed a pIC50 against Androgen receptor [1] below 3.70.

On to `CCOC(=O)Cn1c(SCCOc2cc(C)cc(C)c2)nc2ccccc21`, for which the pIC50 against Androgen receptor [1] was below 3.70.

At Androgen receptor [1], `CCOc1cccc(OCCSc2nc3ccccc3n2CCOc2ccc(C)cc2)c1` had a pIC50 of 4.64.

Compound `CCN(CC)C(=O)Cn1c(SCCOc2cccc(C)c2)nc2ccccc21` gave a pIC50 at Androgen receptor [1] below 3.70.

On Androgen receptor [1], `Cc1ccc(OCCSc2nc3ccccc3n2CC(=O)O)cc1` had a pIC50 of 3.79.

In turn, `COCCn1c(SCCOc2cccc(C)c2)nc2ccccc21` showed a pIC50 against Androgen receptor [1] of 4.62.

For the compound `Cc1cccc(C)c1OCCSc1nc2ccccc2[nH]1`, the negative logarithm of the IC50 (pIC50) was 5.17 at Androgen receptor [5], 5.57 against Androgen receptor [1] and 5.72 at Androgen receptor [6]. The “growth inhibition (GI)” value in the assay on LNCaP [2] and in the assay on LNCaP [4] was “Active” in each case. Moreover, the “growth inhibition (GI)” value in the assay on PC-3 is “inactive”. Moreover, the inhibition result in assay [3] was “inactive”.

On Androgen receptor [1], `Cc1cccc(OCCSc2nc3ccccc3n2CC(=O)O)c1` gave a pIC50 below 3.70.

For `NS(=O)(=O)c1cccc2cc(SCCOc3ccccc3)[nH]c12`, the pIC50 was 5.19 on Androgen receptor [5], 5.82 at Androgen receptor [1] and 5.80 at Androgen receptor [6]. Besides, the “growth inhibition (GI)” value in the assay on LNCaP [2] and with LNCaP [4] was “Active” each time. Moreover, the “growth inhibition (GI)” value in the assay on PC-3 is “inactive”. For the same compound, the inhibition entry in assay [3] was “inactive”.

For the compound `Cc1ccccc1OCCSc1nc2ccccc2[nH]1`, the pIC50 on Androgen receptor [1] is 4.72.

On to `CCOC(=O)Cn1c(SCCOc2cccc(C)c2)nc2ccccc21`, for which the pIC50 against Androgen receptor [1] was 4.85.

`Cc1cccc(OCCSc2nc3ccccc3n2CC(=O)N2CCOCC2)c1`: on Androgen receptor [1], the pIC50 was below 3.70.

Compound `c1ccc(NCCSc2nc3ccccc3[nH]2)cc1` had a pIC50 against Androgen receptor [1] below 3.70.

As for `Cc1cccc(OCCSc2nc3ccccc3n2CCOc2ccccc2)c1`, at Androgen receptor [1], the pIC50 was below 3.70.

`c1ccc(CCSc2nc3ccccc3[nH]2)cc1` had a pIC50 against Androgen receptor [1] of 5.13.

On Androgen receptor [1], `Cc1cc(C)cc(OCCSc2nc3ccccc3n2CC(=O)O)c1` gave a pIC50 below 3.70.

For `Cc1ccc(OCCSc2nc3ccccc3n2CC(=O)OC(C)C)cc1C`, the pIC50 against Androgen receptor [1] was 4.51.

In the case of `Cc1ccc(OCCSc2nc3ccccc3n2CC(=O)O)cc1C`, the pIC50 on Androgen receptor [1] is below 3.70.

Compound `COC(=O)Cn1c(SCCOc2ccc(C)cc2)nc2ccccc21` had a pIC50 against Androgen receptor [1] of 4.48.

Compound `CCc1cccc(OCCSc2nc3ccccc3n2CC(=O)OC)c1` showed a pIC50 at Androgen receptor [1] below 3.70.

For the compound `c1ccc(OCCSc2nc3ccccc3o2)cc1`, the pIC50 against Androgen receptor [1] was below 3.70.

On Androgen receptor [1], `O=S(=O)(CCOc1ccccc1)c1nc2ccccc2[nH]1` had a pIC50 below 3.70.
